Data reported in ChEMBL document CHEMBL1949548, “A β-tryptase inhibitor with a tropanylamide scaffold to improve in vitro stability and to lower hERG channel binding affinity” (Bioorg Med Chem Lett, 2012).

Tests used:
Cytochrome P450 2D6 = Cytochrome P450 2D6 (Homo sapiens, UniProt P10635); experiment: Inhibition of human CYP2D6 using dexotromethorphan as substrate by LC-MS/MS analysis; format: ADME
Outline: (§1)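 Direct-acting CYP inhibition was run in human liver microsomes. Activity was read by LC–MS/MS of marker-substrate turnover: midazolam for CYP3A4 and dexotromethorphan for CYP2D6. IC50 values were derived.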

[1] = molecular target: Voltage-gated inwardly rectifying potassium channel KCNH2 (Homo sapiens, UniProt Q12809); experiment: Inhibition of human ERG by whole-cell patch clamp electrophysiology assay
Outline: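 hERG potassium channel expressed in Chinese hamster ovary cells; channel currents recorded by whole-cell patch clamp electrophysiology.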

Cytochrome P450 3A4 = Cytochrome P450 3A4 (Homo sapiens, UniProt P08684); experiment: Inhibition of human CYP3A4 using midazolam as substrate by LC-MS/MS analysis; format: ADME; outline: as §1
[2] = Inhibition of human tryptase-beta using S-2366 as substrate by chromogenic assay
[3] = Metabolic stability in human liver microsomes after 20 mins; format: ADME, Microsome
Outline: (§2)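 Liver microsomal fractions prepared by centrifugation. Compound incubated with the fractions for 20 min before the reaction was stopped. Stability expressed as percent of compound metabolized.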

[4] = Metabolic stability in rat liver microsomes after 20 mins; format: ADME, Microsome; outline: as §2
[5] = Chemical stability in presence of human semicarbazide-sensitive amine oxidase assessed as compound remaining; format: physicochemical
Outline: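 Human semicarbazide-sensitive amine oxidase (hSSAO) stability read as percent of compound remaining after 24 h.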

hERG (KCNH2) [6] = molecular target: T1, hERG (KCNH2) (Homo sapiens, UniProt Q12809); experiment: Inhibition of human ERG at 1 uM by whole-cell patch clamp electrophysiology assay
Outline: (§3)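 hERG potassium channel expressed in Chinese hamster ovary cells. Channel currents recorded by whole-cell patch clamp electrophysiology, with percent inhibition of current reported.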

hERG (KCNH2) [7] = molecular target: T1, hERG (KCNH2); experiment: Inhibition of human ERG at 10 uM by whole-cell patch clamp electrophysiology assay; outline: as §3

Cytochrome P450 2D6, sequence (P10635 whole entry): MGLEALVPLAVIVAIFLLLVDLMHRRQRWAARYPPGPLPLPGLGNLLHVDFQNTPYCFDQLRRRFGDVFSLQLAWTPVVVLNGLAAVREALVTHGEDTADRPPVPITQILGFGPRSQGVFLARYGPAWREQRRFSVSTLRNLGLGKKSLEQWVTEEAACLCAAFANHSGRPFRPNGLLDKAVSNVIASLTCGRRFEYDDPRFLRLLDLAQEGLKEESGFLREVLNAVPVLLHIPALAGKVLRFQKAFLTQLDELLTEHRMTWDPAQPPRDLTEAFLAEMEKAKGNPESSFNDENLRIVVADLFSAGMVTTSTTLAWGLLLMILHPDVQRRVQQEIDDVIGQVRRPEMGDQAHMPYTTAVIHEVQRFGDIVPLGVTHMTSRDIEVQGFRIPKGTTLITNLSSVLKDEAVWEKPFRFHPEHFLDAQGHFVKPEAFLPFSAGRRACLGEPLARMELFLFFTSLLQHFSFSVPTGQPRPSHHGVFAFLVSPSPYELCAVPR
Cytochrome P450 3A4, sequence (P08684 whole entry): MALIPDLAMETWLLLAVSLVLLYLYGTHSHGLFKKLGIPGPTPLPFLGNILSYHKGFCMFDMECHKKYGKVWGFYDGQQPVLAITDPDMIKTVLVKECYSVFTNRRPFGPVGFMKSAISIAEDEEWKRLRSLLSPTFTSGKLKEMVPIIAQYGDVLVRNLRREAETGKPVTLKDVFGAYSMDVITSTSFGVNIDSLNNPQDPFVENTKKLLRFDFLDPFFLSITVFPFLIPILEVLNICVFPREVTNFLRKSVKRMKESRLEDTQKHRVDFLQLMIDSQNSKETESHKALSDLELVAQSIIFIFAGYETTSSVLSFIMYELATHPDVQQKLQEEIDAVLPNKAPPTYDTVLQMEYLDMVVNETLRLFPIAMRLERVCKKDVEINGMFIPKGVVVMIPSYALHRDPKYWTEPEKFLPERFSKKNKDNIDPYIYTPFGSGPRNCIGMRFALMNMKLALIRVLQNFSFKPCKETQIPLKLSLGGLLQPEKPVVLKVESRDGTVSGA
T1 sequence (Q12809 whole entry): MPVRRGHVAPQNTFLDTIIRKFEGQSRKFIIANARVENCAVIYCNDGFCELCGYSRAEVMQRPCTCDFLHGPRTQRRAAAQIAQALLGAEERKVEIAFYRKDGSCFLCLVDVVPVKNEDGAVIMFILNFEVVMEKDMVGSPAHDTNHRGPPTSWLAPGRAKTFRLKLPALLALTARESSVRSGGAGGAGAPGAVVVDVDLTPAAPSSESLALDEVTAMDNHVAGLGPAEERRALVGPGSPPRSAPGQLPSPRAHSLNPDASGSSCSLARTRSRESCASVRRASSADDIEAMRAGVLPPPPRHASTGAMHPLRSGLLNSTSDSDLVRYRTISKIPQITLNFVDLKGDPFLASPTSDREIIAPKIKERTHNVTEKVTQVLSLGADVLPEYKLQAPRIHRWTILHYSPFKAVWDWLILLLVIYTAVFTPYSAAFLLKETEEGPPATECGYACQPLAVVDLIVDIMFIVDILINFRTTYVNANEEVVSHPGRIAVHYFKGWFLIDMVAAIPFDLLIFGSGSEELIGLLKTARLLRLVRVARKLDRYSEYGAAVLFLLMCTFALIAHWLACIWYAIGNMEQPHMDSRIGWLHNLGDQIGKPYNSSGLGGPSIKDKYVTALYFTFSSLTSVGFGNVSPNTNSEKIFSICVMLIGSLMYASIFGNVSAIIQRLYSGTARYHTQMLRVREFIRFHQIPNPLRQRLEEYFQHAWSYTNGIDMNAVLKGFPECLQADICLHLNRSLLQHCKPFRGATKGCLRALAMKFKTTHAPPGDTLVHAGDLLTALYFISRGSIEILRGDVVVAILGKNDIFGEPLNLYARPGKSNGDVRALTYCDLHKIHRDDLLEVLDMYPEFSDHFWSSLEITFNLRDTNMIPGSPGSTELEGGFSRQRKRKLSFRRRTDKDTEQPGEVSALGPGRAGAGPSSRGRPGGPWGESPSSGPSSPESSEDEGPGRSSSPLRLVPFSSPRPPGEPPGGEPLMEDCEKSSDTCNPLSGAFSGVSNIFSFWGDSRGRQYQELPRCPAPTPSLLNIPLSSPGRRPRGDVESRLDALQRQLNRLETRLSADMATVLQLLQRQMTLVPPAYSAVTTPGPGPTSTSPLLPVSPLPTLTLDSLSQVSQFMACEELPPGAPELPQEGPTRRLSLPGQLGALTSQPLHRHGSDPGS
Voltage-gated inwardly rectifying potassium channel KCNH2, sequence (Q12809 whole entry): as above

| Ki [2] [µM] | Compound | IC50 (Cytochrome P450 2D6) [µM] | IC50 [1] [µM] | IC50 (Cytochrome P450 3A4) [µM] | metabolized at 20 min [3] [%] | metabolized at 20 min [4] [%] | Stability [5] [%] | inhibition at 1 µM (hERG (KCNH2) [6]) [%] | inhibition at 10 µM (hERG (KCNH2) [7]) [%] |
| --- | --- | --- | --- | --- | --- | --- | --- | --- | --- |
| 0.022 | CCCOc1sc(C(=O)N2CCC(c3cccc(CN)c3)CC2)c(C)c1Br | 2.5 | 1 | 4.7 | 26 | 6 | 70 |  |  |
|  | CCCOc1sc(C(=O)N2[C@H]3CC[C@H]2CC(c2cc(CN)ccc2F)C3)c(C)c1Br (some centres undefined) | 6.9 |  | 5.3 | 7 | 0 | 86 | 14 | 36 |
